From PubChem BioAssay
Sampled rows, rich in hits. Any-hit rate of the full collection: about 7.6%.
M1 antagonist = blocks the rat M1 muscarinic receptor response to acetylcholine; CHO-M1 cells, Fluo-4 calcium, ACh EC80 antagonist mode; stronger effect = lower value; P08482; AID 628; B-score at 10 µM; 3.4% of 64,000 active;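 active means calcium fluorescence response, raw or row-and-column corrected B-score, differing from the plate sample mean either way at a set confidence level, mostly lower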
Target sequence (P08482 whole entry, looked up): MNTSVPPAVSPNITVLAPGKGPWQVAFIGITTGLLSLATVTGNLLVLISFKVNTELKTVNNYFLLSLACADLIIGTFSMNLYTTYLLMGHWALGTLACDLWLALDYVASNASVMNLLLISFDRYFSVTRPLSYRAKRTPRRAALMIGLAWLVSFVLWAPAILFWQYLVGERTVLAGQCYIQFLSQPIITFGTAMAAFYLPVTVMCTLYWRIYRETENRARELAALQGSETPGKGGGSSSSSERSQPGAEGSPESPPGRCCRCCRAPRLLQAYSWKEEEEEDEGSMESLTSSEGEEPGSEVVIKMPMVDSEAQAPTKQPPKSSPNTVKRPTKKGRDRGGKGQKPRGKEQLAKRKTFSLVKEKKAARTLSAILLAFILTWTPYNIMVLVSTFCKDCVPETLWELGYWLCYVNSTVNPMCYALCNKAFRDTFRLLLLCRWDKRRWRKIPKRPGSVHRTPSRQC
M1 agonist = activates the M1 muscarinic receptor; CHO-M1 cells, Fluo-4 calcium fluorescence, agonist mode; stronger effect = higher value; B-score at 10 µM; 3% of 64,000 active;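 active means fluorescence rise, raw or as B-score row- and column-corrected plate score, outside the 99.7% band of its plate's samples, either direction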
Jurkat viability = cytotoxic compounds reducing Jurkat cell viability; AID 463; 1.2% of 56,000 active; Jurkat E6.1 viability, ATP luminescence, 48 h; inhibition, % at 4 µM;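 active means inhibition above the mean inhibition of all tested compounds plus 3 SD, cut at about 28% in these data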
HEK293 NFkB inh = lowers PMA/ionomycin-induced NF-kB signal in HEK293 cells. 0.21% of 62,000 active. HEK-293 NF-kB luciferase reporter, luminescence. AID 465. inhibition, % at 3 µM;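 active means inhibition above the mean of all tested compounds plus 3 SD, cut at about 40% in these data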
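System – HEK-293 cells with stable firefly luciferase reporter driven by four HIV NF-kB elements · Doses – one dose, 3 µM · Schedule – 1 h compound pre-incubation, 16 h PMA/ionomycin at 37 °C · Technique – luminescence from luciferase substrate reagent · Measure – percent inhibition normalized per plate to DMSO and reference-inhibitor controls · Replicates – tested once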
hDAT+cocaine = human DAT dopamine uptake with cocaine, either direction; LLC-PK1 hDAT cells, [14C]-dopamine uptake with cocaine IC80; actives deviate in either direction; 1.3% of 110,000 active; AID 449768; B-score at 10 µM; Q01959;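 active means Z score or B-score, a plate-position-corrected score, falls beyond the plate's 99.7% confidence bounds, in either direction; inactive means both scores lie inside the 99.7% bounds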
D1 allo mod = D1 dopamine receptor (human) allosteric modulation; P21728; HEK293 D1, CRE-luciferase, dopamine EC30 potentiation; actives deviate in either direction; B-score at 10 µM; 5.9% of 58,000 active; AID 641;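 active means luminescence count or its row- and column-corrected plate score outside the 99.7% band of the plate's sample wells, on either side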
D1 PAM confirm = confirmation of human D1 dopamine receptor allosteric modulators; shares compounds with D1 allo mod; HEK293 D1 CRE-luciferase, dopamine EC30 potentiation; stronger effect = higher value; luminescence at 10 µM; 88% of 2,200 active; AID 642;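 active means luminescence in either of two replicates above the same-plate mean plus 3 SD of the low-dose dopamine control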
D1 ag no DA = D1 (human) signaling in absence of dopamine; 0.8% of 1,900 active; luminescence at 10 µM; HEK293 D1 CRE-luciferase, luminescence, no dopamine; stronger effect = higher value; shares compounds with D1 allo mod; in the data active means luminescence above about 3900
Isoprot counter = alters isoproterenol CRE-luciferase response in HEK293 cells; AID 647; 63% of 2,200 active; HEK293 D1 CRE-luciferase, isoproterenol EC30 counter-screen; shares compounds with D1 allo mod; calls only at 10 µM;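 active means luminescence in either replicate above plate mean of wells with a partly effective reference agonist dose plus 3 SD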;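 further: isoproterenol raises cAMP through native beta-adrenoceptor Gs so signal bypasses D1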
Each line names hits and unclear results; the compound was inactive in the other large screens (follow-up assays come after a bar, where shown).

Cc1ccc(C(=O)Nc2cnc3ccccc3c2)cc1	none (no result: M1 antagonist, M1 agonist, Jurkat viability, HEK293 NFkB inh, D1 allo mod)
Cc1ccc(/C=N\NC(=O)c2csnn2)cc1	none (no result: M1 antagonist, M1 agonist, Jurkat viability, HEK293 NFkB inh, D1 allo mod)
Cc1nc2c(C(=O)NCCC3=CCCCC3)c[nH]n2c(=O)c1Cl	none (no result: Jurkat viability)
COC(=O)c1ccccc1S(=O)(=O)N(Cc1cc2ccc(OC)cc2[nH]c1=O)CC1CCCO1 (stereo not drawn)	none (no result: D1 allo mod)
COc1ccc(OC)c(C(=O)COC(=O)C2CC3CCCC(C2)C3=O)c1 (stereo not drawn)	D1 allo mod 2.21 | D1 PAM confirm 9744 | D1 ag no DA inactive | Isoprot counter inactive
COc1ccc(OC)c(-n2c(SCC(C)=O)nnc2-c2cccc(S(=O)(=O)N(C)C)c2)c1	D1 allo mod 3.83 | D1 PAM confirm inactive | D1 ag no DA inactive | Isoprot counter inactive
CCCCn1c(=O)[nH]c(=O)c2c1nc(COC(=O)c1c(C)noc1C)n2CCC	D1 allo mod 6.2 | D1 PAM confirm 14616 | D1 ag no DA inactive | Isoprot counter active
COC(=O)c1ccccc1NC(=O)NCc1ccc2c(c1)OCO2	none
CCOC(=O)c1cc(C#N)c(N)nc1C	D1 allo mod 4.56 | D1 PAM confirm 8556 | Isoprot counter active
COc1ccc(OC)c(NC(=O)CSc2nnc(-c3ccco3)n2-c2ccccc2)c1	none (no result: D1 allo mod)
N#CCCSc1ncnc2c1oc1ccccc12	D1 allo mod 5.4 | D1 PAM confirm 14144 | D1 ag no DA inactive | Isoprot counter active
CCOC(=O)CSc1nnc(-c2ccco2)n1-c1ccc(C)cc1	D1 allo mod 4.3 | D1 PAM confirm inactive | Isoprot counter active
Cc1cccc(C(=O)Nc2cc(=O)n(C)c(=O)n2C)c1	none
CC(C)C1CC(c2csc(N)n2)CCO1 (stereo not drawn)	none
CCC(CC)C(=O)Nc1cccc(C(=O)Nc2ccc(S(=O)(=O)Nc3ccc(C)cc3)cc2)c1	none (no result: M1 antagonist, M1 agonist, Jurkat viability, HEK293 NFkB inh, D1 allo mod)
O=C(NCc1ccco1)c1cccc2c1C(=O)N(C1CCCCC1)C2	D1 allo mod 16.9 (no result: M1 antagonist, M1 agonist) | D1 PAM confirm 21064 | D1 ag no DA inactive | Isoprot counter active
O=C(NC1CCCC1)C1CCCN(S(=O)(=O)c2cccc3cccnc23)C1 (stereo not drawn)	none
CCn1c(=O)cc(N2CCCCC2)[nH]c1=O	none
Cc1csc2nc(CNC(=O)C3CCCCC3)cn12	D1 allo mod 3 | D1 PAM confirm inactive | D1 ag no DA inactive | Isoprot counter inactive
COC(=O)c1ccc(C(=O)OC)c(NC(=O)CSc2ccccn2)c1	none (no result: M1 antagonist, M1 agonist, Jurkat viability, HEK293 NFkB inh, D1 allo mod)
CC(=O)NC1(c2ccccc2)CCN(c2nc(C)cc(C)n2)CC1	D1 allo mod 3.5 | D1 PAM confirm inactive | D1 ag no DA inactive | Isoprot counter inactive
Cc1cc(C(=O)Nc2ccc(S(=O)(=O)Nc3nccs3)cc2)c(C)o1	D1 allo mod 8.4 | D1 PAM confirm 16172 | D1 ag no DA inactive | Isoprot counter active
CCOC(=O)c1nnc2cc(-c3ccc(Br)cc3)nn2c1C	none
COc1ccc(CN(C2CCCC2)S(=O)(=O)c2ccc(-n3cnnn3)c(OC)c2)cc1OC	D1 allo mod 6.1 (no result: Jurkat viability) | D1 PAM confirm 9100 | D1 ag no DA inactive | Isoprot counter active
NC(=O)C1CCN(c2nc(C3CC3)nc3c2nnn3Cc2ccccc2)CC1	D1 allo mod 15 | D1 PAM confirm 24680 | D1 ag no DA inactive | Isoprot counter active
CCOC(=O)c1c(C)[nH]c(C(=O)Cn2c(=O)c3c(ncn3CC)n(Cc3ccccc3)c2=O)c1C	D1 allo mod 13.4 | D1 PAM confirm 20428 | D1 ag no DA inactive | Isoprot counter active
Cc1cc(C(=O)Nc2sc3c(c2C#N)CCCCC3)cs1	none
COc1ccc(C2C=C(c3ccccc3)Nc3nnnn32)cc1 (stereo not drawn)	none
CCOC(=O)C1=C(C)NC(C)=C(C(=O)OCC)C1c1cn(-c2ccccc2)nc1-c1ccco1	none (no result: M1 antagonist, M1 agonist, Jurkat viability, HEK293 NFkB inh, D1 allo mod)
Cc1ccc(Cl)cc1N1CCN(Cc2cc3c(cc2O)CCC3)CC1	none (no result: M1 antagonist, M1 agonist, Jurkat viability, HEK293 NFkB inh, D1 allo mod)
CC(O)c1n(C)c(Cl)c[n+]1C (stereo not drawn)	none (no result: Jurkat viability, HEK293 NFkB inh, hDAT+cocaine)
COc1ccc(-c2nn(C)c(=O)c3ccccc23)cc1CNC(=O)c1ccco1	D1 allo mod 4.51 | D1 PAM confirm 16184 | D1 ag no DA inactive | Isoprot counter active
CCOC(=O)C1CCCCN1Cc1cc(OC)ccc1OC (stereo not drawn)	none (no result: M1 antagonist, M1 agonist, Jurkat viability, HEK293 NFkB inh, D1 allo mod)
C/C(NC1CCCC1)=C(/C#N)C(N)=O	none
COc1ccc(S(=O)(=O)N(C)c2ccc(C(=O)N3CCOCC3)cc2)cc1OC	D1 allo mod 14.7 (no result: M1 antagonist, M1 agonist) | D1 PAM confirm 16652 | D1 ag no DA inactive | Isoprot counter inactive
O=C(CSc1nc(-c2cccs2)cc(C(F)(F)F)n1)NCc1ccccc1	none (no result: M1 antagonist, M1 agonist, Jurkat viability, HEK293 NFkB inh, D1 allo mod)
Cc1ccc(Nc2nc(N)nc(CN3CCN(C(=O)c4ccco4)CC3)n2)cc1Cl	D1 allo mod 5.4 | D1 PAM confirm 12072 | D1 ag no DA inactive | Isoprot counter active
COC(=O)Cc1[nH]nc2c1C(c1c[nH]c3ccccc13)C(C#N)=C(N)O2 (stereo not drawn)	D1 allo mod 8 | D1 PAM confirm 10912 | Isoprot counter active
CCn1c(=O)c2c(n3cnnc13)-c1ccccc1CC21CCCCC1	D1 allo mod 26.1 | D1 PAM confirm 16572 | D1 ag no DA inactive | Isoprot counter active
CCOC(=O)c1cn(-c2ccccc2)nc1-c1cccnc1	D1 allo mod 23 (no result: M1 antagonist, M1 agonist) | D1 PAM confirm 27848 | D1 ag no DA inactive | Isoprot counter active
Cc1ccc(NC(=O)CSc2nnc(C3CCCCC3)n2N)cc1F	none
CC(C)COc1ccc(-c2nnc(-c3ccncc3)o2)cc1	none (no result: D1 allo mod)
COc1ccc(NC(=O)C2CC(c3ccc(OC)c(OC)c3)=NO2)cc1OC (stereo not drawn)	D1 allo mod 7.07 | D1 PAM confirm 12656 | D1 ag no DA inactive | Isoprot counter active
Cc1csc(Sc2nc3c(c(=O)[nH]c(=O)n3C)n2Cc2ccccc2Cl)n1	none
CN(Cc1ccccc1)c1nc2c(c(=O)[nH]c(=O)n2C)n1C	none
Cc1cc2ccccc2c(=O)n1CC(=O)N(C)c1ccc(F)cc1	none
N#CCSc1nc2cc(C(=O)N3CCC(C(N)=O)CC3)ccc2c2nc3ccccc3n12	D1 allo mod 10 | D1 PAM confirm 12528 | D1 ag no DA inactive | Isoprot counter active
COc1ccc(C2CC(=O)Nc3ccccc3S2(=O)=O)cc1OC (stereo not drawn)	D1 allo mod 2.9 | D1 PAM confirm 9916 | D1 ag no DA inactive | Isoprot counter inactive
CCN(CC)c1nc(N)c2c(N)nc3c(c2c1C#N)CC(c1ccccc1)O3 (stereo not drawn)	M1 antagonist 2.2, D1 allo mod 3.6 | D1 PAM confirm 6688 | D1 ag no DA inactive | Isoprot counter inactive
